Screens (PubChem BioAssay)
The full list was thinned out, with hits kept by preference.
CHOP inhibitor = blocks CHOP induction under ER stress | CHO-K1 CHOP-promoter luciferase, tunicamycin-induced, 15-18 h | inhibition, % at 10 µM | hit rate 3.8% among 220,000 | AID 2732;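 active = compounds that reduced the stress-induced luciferase reporter signal by more than about 70% of percent inhibition, limit read from the data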
UPR CHOP act = activators of apoptotic arm of unfolded protein response (CHOP). hit rate 0.34% among 330,000. CHO-CHOP luciferase reporter, UPR activation, luminescence; percent of tunicamycin response over DMSO baseline. activation, % at 10 µM;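 active = at 10 µM dose, activation of 40% or more, normalized to positive control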
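Material: CHO-CHOP cells, stable luciferase reporter of PERK-eIF2a-CHOP signalling; quantity: 500 reporter cells seeded per well; buffer or medium: F12 medium containing 10% fetal bovine serum; compound: one dose, 10 µM in 0.5% DMSO; incubation: 6 h compound treatment, 37 °C; measured by: Steady-Glo luciferase luminescence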
UPR XBP1 act = adaptive UPR (XBP1) activation. activation, % at 20 µM. hit rate 0.33% among 330,000. AID 463104. CHO-XBP1 luciferase reporter, IRE1-XBP1 UPR activation, luminescence; percent of tunicamycin response, DMSO as zero;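 active = versus positive control, 20 µM dose yields 30% or more activation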
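assay system = CHO-XBP1 luciferase reporter cells | amount = 1000 cells/well | buffer or medium = F12 plus 10% FBS | compound dosing = single point, 20 µM final compound, 1% DMSO | incubation = 16-18 h cell attachment at 37 °C, then 6 h compound exposure | detection = Steady-Glo luminescence read | controls = tunicamycin 10 µg/mL and vehicle-only wells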
Bfl-1 A1 inh = inhibitors of the anti-apoptotic protein A1, read as caspase activation; MEF A1-2A-BIM cells, Caspase-Glo 3/7 luminescence, 3 h; percent of clofoctol response, vehicle zero; caspase activation, % (test concentration not listed); hit rate 0.066% among 330,000;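 active = over half of replicate activation scores above 10%, or exactly half above 10 with the replicate mean above 10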
Numbers stand for hits; – = inactive; · = no result shown.

SMILES	CHOP inhibitor	UPR CHOP act	UPR XBP1 act	Bfl-1 A1 inh
CC(C)(C)[C@H](N)C(=O)N[C@H]1CCC2C3CC=C4C[C@@H](O)CC[C@]4(C)C3CC[C@@]21C (stereo partly drawn)	·	–	–	11
CSC(=O)NC12CC3CC(CC(C)(C3)C1)C2	78.5	–	–	–
Cc1ccc(-c2ccc(=O)n(Cc3ccc(F)cc3)n2)cc1	·	–	–	–
C#CCOCCOCCOCCNc1nc(N2CCN(C(=O)CCCCCCCCCCNC(=O)[C@H]([C@@H](C)CC)n3cc(CCCCCN)nn3)CC2)nc(N2CCN(C(=O)CCCCCCCCCCNC(=O)[C@@H]([C@H](C)CC)n3cc(CCCCCN)nn3)CC2)n1	·	–	32	6.6
COc1ccc(S(=O)(=O)N2CCN(c3ccccc3)CC2)cc1C(=O)N1CCCC1	·	–	–	–
Cc1cccc(C(=O)NCCNc2nc3cc(C)c(C)cc3cc2C)c1	76	–	–	–
CCOc1ccc(CCNC(=O)c2cccc3c2C(=O)N(CCOC)C3)cc1OCC	·	–	–	–
CCOC(=O)c1cnc2c(OC)cccc2c1N1CCN(c2ccc(OC)cc2)CC1	83	–	–	–
CCCCOC(=O)c1ccc(O)cc1	–	–	–	–
Oc1ccc(Cl)cc1C1=NNC(c2ccc(Cl)cc2)C1 (stereo not drawn)	78	–	–	–
Cc1ccc(NC2=C(C(=O)c3ccccc3)N(C)S(=O)(=O)c3ccccc32)cc1	95.3	–	–	–
O=C(NCc1ccco1)c1ccc(Cn2c(=O)c3ccccc3n(Cc3cccc(Cl)c3)c2=O)cc1	–	–	–	–
O=C(Cn1cc2c(n1)CCCC2)NC1CCN(Cc2ccccc2)CC1	82.2	–	–	–
Cc1c(C(=O)Nc2nnc(SCc3ccccc3Cl)s2)cccc1[N+](=O)[O-]	78.3	–	–	–
Cc1cc(C)n(-c2nc(NCC(C)O)c3c4c(sc3n2)COC(C)(C)C4)n1 (stereo not drawn)	–	–	–	–
C=C(C)COc1ccc2c3c(c(=O)oc2c1OCC(=C)C)CCC3	73	–	–	–
Cc1nn(C)cc1C(=O)/C=C/c1ccc([N+](=O)[O-])cc1	–	–	–	–
COc1ccc(C(C(=O)NC2CCCC2)N(C(=O)c2snc(-c3ccc(F)cc3)c2N)c2ccc(OC)cc2)cc1 (stereo not drawn)	–	–	–	–
CC(C)(C)OC(=O)N1CCC(NC(=O)c2[nH]cnc2C(=O)Nc2ccon2)CC1	·	–	–	–
Cc1cccc2cc(-c3nc4c(C)cccn4c3NCc3ccco3)c(=O)[nH]c12	–	–	–	–
COc1ccc(OC)c(C2C(C(=O)c3ccco3)=C(O)C(=O)N2Cc2cccnc2)c1 (stereo not drawn)	·	–	–	–
Cc1ccc2nc(-c3ccc(NC(=O)CN4C(=O)NC(C)(c5ccc(OC(F)F)cc5)C4=O)cc3)sc2c1 (stereo not drawn)	76	–	–	–
Cc1nn2c(=O)cc(CSc3nc4ccccc4[nH]3)nc2s1	–	–	–	–
Cc1ccc(C(C)C)cc1S(=O)(=O)NCc1cccnc1	–	–	–	–
O=c1cc(O)c2c(=O)n(C3CCCCC3)c3ccccc3c2o1	72.1	–	–	–
SMILES	CHOP inhibitor	UPR CHOP act	UPR XBP1 act	Bfl-1 A1 inh
Clc1ccc(CSc2nnc(CNc3cccc(Cl)c3)o2)cc1	93	–	–	–
COC(=O)C1=C(CS(=O)(=O)c2ccc(C)cc2)NC(=O)NC1c1ccc(OC)c(OC)c1 (stereo not drawn)	·	–	–	–
Fc1ccc(N/N=C/C=C/c2ccccc2)c(F)c1	77	–	–	–
C/C(=N\NC(=O)Cc1c[nH]c2ccccc12)c1ccc2ccccc2c1	81	–	–	–
CCCCN1C(=O)c2ccc(C(=O)NCCN3C(=O)S/C(=C\c4cccnc4)C3=O)cc2C1=O	76.3	–	–	–
CCN(CC)C(=O)c1cccc(NC(=O)C2=COCCO2)c1	·	–	–	–
Cc1nc2ccc(S(=O)(=O)c3ccc4nc(C)[nH]c4c3)cc2[nH]1	–	–	–	–
Cc1ccccc1OCCCCn1cnc2ccccc21	72	–	–	–
COc1ccc(Cn2c(C(C)C)nc3sc4ccccc4c(=O)c3c2=O)cc1	79.1	–	–	–
COc1ccc(-c2noc(CN(C(=O)c3c(-c4ccccc4Cl)noc3C)C(C)C)n2)cc1	72	–	–	–
COc1ccc(COC(=O)c2ccc(N3CCCC3=O)cc2)cc1F	–	–	–	–
Cc1c(Br)c(C(F)(F)F)nn1CC(=O)N(C)C1CCCCC1	·	–	–	–
COc1cccc(/C=C2\SC(N3CCCC(C)C3)=NC2=O)c1OC (stereo not drawn)	·	–	–	–
COc1ccc(CCC(C)Nc2cccc(C)c2)cc1 (stereo not drawn)	82	–	–	–
O=C(CC1S/C(=N/N=C/c2cccs2)NC1=O)Nc1ccc(Cl)cc1 (stereo not drawn)	94	–	–	–
O=C(NNC(=O)c1cc(-c2ccc(Cl)cc2Cl)nc2ccccc12)Nc1ccccc1	96	–	–	–
CC(C)(C)n1nc(-c2ccc(F)cc2)c2c(N)ncnc21	–	–	–	–
